Test results from publication PMC6146057 (ACS chemical neuroscience, 2018).
Entries after “also recorded” stand apart in the source; their conditions may differ.

Experiments:
rat M1 [1] = biological target: T1, rat M1 (Rattus norvegicus, UniProt P08482); test: Calcium mobilization assay, rat M1 cell line; type: cell-based
T1 sequence (P08482 1-460): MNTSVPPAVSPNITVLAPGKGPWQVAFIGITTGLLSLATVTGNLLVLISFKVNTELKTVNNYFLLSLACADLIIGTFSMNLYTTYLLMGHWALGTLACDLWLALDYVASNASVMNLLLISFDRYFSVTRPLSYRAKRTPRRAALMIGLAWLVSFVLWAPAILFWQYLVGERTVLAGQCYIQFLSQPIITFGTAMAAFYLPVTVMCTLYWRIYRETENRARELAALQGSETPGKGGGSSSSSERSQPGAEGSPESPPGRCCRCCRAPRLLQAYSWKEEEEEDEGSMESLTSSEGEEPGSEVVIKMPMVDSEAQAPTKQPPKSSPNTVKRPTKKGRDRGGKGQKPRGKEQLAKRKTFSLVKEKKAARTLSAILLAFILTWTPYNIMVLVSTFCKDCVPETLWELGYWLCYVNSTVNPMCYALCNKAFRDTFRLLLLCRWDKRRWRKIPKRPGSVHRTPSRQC
Summary of the method: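 Muscarinic receptor-expressing CHO cells were plated at 20,000 cells/well in medium without G418 the day before. They were loaded with 1.15 μM Fluo-4 AM for 45 min at 37 °C in HBSS with 20 mM HEPES and 2.5 mM probenecid. Test compound (10-point 1:3 series, top final 30 μM) was added for 2.5 min, then EC20 ACh for 1 min. Calcium flux was fitted with a four-parameter logistic curve.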

[2] = Rat brain:plasma distribution; type: in vivo; details: male, Sprague-Dawley, brain and plasma, intravenous
Summary of the method: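 Dual-cannulated male Sprague–Dawley rats received a cassette IV dose of 0.2–0.25 mg/kg per compound via the jugular vein. The vehicle was about 10% ethanol, 40% PEG400 and 50% DMSO. Carotid blood and brain were collected at 0.25 h. Brains were rinsed in PBS, snap frozen and bead-homogenised, and plasma and brain were analysed by LC/MS/MS.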

[3] = system: 68 GPCRs, ion channels, and transporters; test: Eurofins Lead Profiling panel; type: binding; details: @10 μM, 68 targets
rats [4] = test: Novel object recognition task; type: in vivo, rat
Summary of the method: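 Male Sprague–Dawley rats were habituated to the arena. They received vehicle (10% Tween 80) or test compound at 1–10 mg/kg i.p. (1 mL/kg; n = 12) 30 min before a 10 min exposure to two identical objects. After 24 h, one object was replaced by a novel one and exploration was recorded for 3 min. A blinded observer scored exploration, and the recognition index was (novel − familiar)/total exploration time.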

[5] = Cynomolgus monkey IV/PO PK study; type: in vivo
Summary of the method: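 Male cynomolgus monkeys (n = 3) received a single IV bolus of 1 mg/kg in ethanol:PEG400:saline (10:60:30, v/v/v) and a single oral dose of 3 mg/kg in 30% aqueous Captisol. Plasma PK parameters were calculated by noncompartmental analysis.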

rats [6] = test: Contextual fear conditioning, risperidone-induced deficit; type: in vivo, rat; details: 10 mg/kg VU0486846 coadministered with 3 mg/kg risperidone
[7] = Plasma protein binding by equilibrium dialysis, human; type: in vitro ADME; details: pH 7.4
Summary of the method: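 Plasma spiked with test article was dialysed against 25 mM phosphate buffer, pH 7.4, by equilibrium dialysis for 4 h at 37 °C with shaking. Aliquots from each chamber were matrix-matched, extracted with ice-cold acetonitrile, centrifuged and quantified by LC/MS/MS.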

rats [8] = test: Modified Irwin Toxicology Battery in rats; type: in vivo, rat; details: 56.6 mg/kg i.p.
Summary of the method: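 Rats received vehicle or test compound at 56.6 mg/kg i.p. in 10% Tween 80 (2 mL/kg; n = 3) after baseline assessment. A blinded observer scored autonomic and somatomotor parameters at 15, 30, 60, 180 and […].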

rat M1 [9] = biological target: T1, rat M1; test: [3H]-NMS competition radioligand binding; details: up to 30 μM, rat M1-CHO membranes
Summary of the method: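 Rat M1-CHO membranes (10 μg) were incubated with test compound (11-point 1:3 series, top final 30 μM) and 0.088 nM [3H]-NMS (Kd). Binding buffer was 20 mM HEPES, 10 mM MgCl2 and 100 mM NaCl, pH 7.4, for 1 h at room temperature with shaking. Nonspecific binding was defined with 10 μM atropine. Samples were filtered, washed three times with ice-cold Tris buffer and counted by scintillation.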

[10] = Mouse plasma-brain exposure; type: in vivo; details: male, C57BL/6J, brain and plasma, intraperitoneal, 100 mg/kg
Summary of the method: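 Male C57BL/6J mice aged 7–9 weeks were dosed i.p. with test compound in 10% Tween 80 (1–10 mg/mL, 10 mL/kg). Brain and trunk blood were collected at 0.25 h. Brains were washed in cold saline and frozen on dry ice. EDTA plasma was separated, and both matrices were analysed by LC/MS/MS.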

[11] = Rat brain homogenate binding; type: in vitro ADME
[12] = system: layer V medial prefrontal cortex fEPSPs; test: Extracellular field electrophysiology in layer V prelimbic mPFC slices; design: species or system mouse
Summary of the method: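 Coronal prelimbic slices (400 μm) recovered in NMDG-HEPES solution (pH 7.3) for 8–10 min at 32 °C, then were perfused with ACSF at 2 mL/min and 30–32 °C. Layer V fEPSPs were evoked from layers II–III (200 μs, 0.05 Hz) or optically in ChR2-injected mice. Compound alone was bath-applied for 20 min. Alternatively, 10 μM compound was applied for 10 min, then with 3 μM OxoM for 10 min. Slope was measured 46–50 min after washout.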

[13] = male, cynomolgus monkey, plasma, intravenous, 1 mg/kg

Structure (SMILES): O=C(N[C@H]1CCCC[C@@H]1O)[C@H]1CN(Cc2ccc(-n3cccn3)cc2)c2ccccc2O1 [VU0486846, (2R)-N-[(1S,2S)-2-Hydroxycyclohexyl]-4-[(4-pyrazol-1-ylphenyl)-methyl]-2,3-dihydro-1,4-benzoxazine-2-carboxamide]
- EC50 (rat M1 [1]; M1 PAM pEC50, rat M1 cell line, high expression): 234 nM
- EC50 (rat M1 [1]; M1 agonist activity EC50, rat M1 cell line, compound alone): 5600 nM
- EC50 (rat M1 [1]; M1 agonist activity pEC50, rat M1 cell line, compound alone): 5370 nM
- EC50 (rat M1 [1]; Rat M1 CRC EC50, Figure 4B): 253 nM
- M1 agonist activity, % ACh (rat M1 [1]; rat M1 cell line, compound alone): 26 ± 6 % ACh
- M1 PAM efficacy, % ACh Max (rat M1 [1]; rat M1 cell line, high expression): 83 ± 1 % ACh Max
- Kp at 0.25 h [2]: 0.18
- Kp uu at 0.25 h [2]: 0.05
- inhibition at any target in the panel [3]: ≤ 50%
- Effect on recognition memory (rats [4]; 1–10 mg/kg i.p.): dose-dependently enhanced recognition memory
- minimum effective dose, novel object recognition (rats [4]; i.p., 30 min pretreatment, memory assessed 24 h later): 3 mg/kg
- Adverse events or cholinergic side effects in PK study ([5]; cynomolgus monkey PK study): No adverse events or cholinergic side effects
- half-life ([5]; male, cynomolgus monkey, plasma, 1 mg/kg): 252 min
- Vd [5, 13]: 1 L/kg
- clearance [5, 13]: 18 mL/min/kg
- bioavailability ([5]; male, cynomolgus monkey, plasma, po, 3 mg/kg): 37%
- Conditioned freezing (rats [6]): restored conditioned freezing to vehicle-treated control levels
- fraction unbound at 4 h [7]: 0.12
- free brain levels (rats [8]): 32 nM
- free terminal plasma exposure (rats [8]): 489 nM
- total brain levels (rats [8]): 1.15 µM
- total terminal plasma exposure (rats [8]): 4.4 µM
- Cholinergic side effects or adverse effects (rats [8]; 3 h evaluation period): did not produce any cholinergic side effects or pronounced adverse effects
- Inhibition of orthosteric [3H]-NMS binding (rat M1 [9]): no displacement of [^3H]-NMS binding; also recorded: does not substantially inhibit binding
- Kp at 0.25 h [10]: 0.67
- Kp uu at 0.25 h [10]: 0.17
- fraction unbound [11]: 0.03
- Magnitude of LTD, PAM + CCh vs CCh alone ([12]; 3 μM VU0486846 + 10 μM CCh, electrically evoked, p < 0.05): significant increase in the magnitude of LTD
- Change in fEPSP slope, compound alone (agonist activity in PFC) ([12]; 3 μM bath application 20 min, electrically evoked layer V fEPSPs): no significant change
- Magnitude of LTD, PAM + OxoM vs OxoM alone ([12]; 10 μM VU0486846 + 3 μM OxoM, optically evoked, p < 0.05): significantly enhanced
